# Source: ChEMBL document CHEMBL3739385, “Stelleralides D-J and Anti-HIV Daphnane Diterpenes from Stellera chamaejasme” (J Nat Prod, 2015)
# Key:
# [1] = tested on: Human immunodeficiency virus 1; assay: Antiviral activity against HIV-1 NL4-3 infected in MT4 cells assessed as viral replication measured on day 4 post infection by ELISA; format: functional, organism-based; conditions: Human immunodeficiency virus 1, NL4-3, MT4, 96 h
# How it was run: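 HIV-1 NL4-3 at MOI 0.001 infects MT4 cells in the presence of graded compound concentrations. Fresh medium with compound is added 48 h after infection to keep the cells growing. On day 4 post-infection, replication is read by p24 ELISA.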
# [2] = Selectivity index, ratio of CC50 for human MT4 cells to EC50 for HIV-1 NL4-3 infected in MT4 cells; format: toxicity, cell-based; conditions: read-out: Ratio CC50/EC50
# MT4 = assay: Cytotoxicity against human MT4 cells by cellTiterGlo assay; format: cell-based
# How it was run: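 MT4 cells are cultured in parallel with the antiviral assay and treated with compounds. Viability is read with CellTiter-Glo luminescent reagent, which quantifies ATP in metabolically active cells. CC50, the concentration reducing viable cells by 50%, is calculated from the dose-response curve.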
Structure (SMILES),EC50 [1],selectivity ratio [2],CC50 (MT4)
C=C(C)[C@@]12O[C@@]3(/C=C/C=C/CCCCCCCCC)O[C@@H]1[C@@H]1[C@@H]4O[C@]4(CO)[C@@H](O)[C@]4(O)C(=O)C(C)=C[C@H]4[C@@]1(O3)[C@H](C)[C@H]2OC(C)=O,12 nM,≥ 1300,≥ 15600 nM
C=C(C)[C@]12C[C@@H](COC(=O)c3ccccc3)[C@]34OC5(CCCCCCC[C@H](C)[C@@H]6[C@@H]3[C@]3(O[C@]6(C)OC3=O)[C@H](O)[C@@]3(COC(=O)CCCCCCC/C=C\C/C=C\CCCCC)O[C@H]3[C@H]4[C@H]1O5)O2,6710 nM,≥ 1,≥ 10800 nM
C=C(C)[C@]12C[C@@H](COC(=O)c3ccccc3)[C@@]34OC5(O[C@@H]1[C@@H]3[C@@H]1O[C@]1(CO)[C@@H](O)[C@@]1(O)[C@H]4[C@H]([C@H](C)[C@@H]1OC(=O)c1ccccc1)[C@H](C)C[C@@H](OC(=O)c1ccccc1)CCCC[C@H]5O)O2,0.73 nM,≥ 15300,≥ 11200 nM
C=C(C)[C@]1(O)C[C@@H](C)[C@@]2(O)[C@H]([C@H]1OC(=O)/C=C/C=C/CCCCCCCCC)[C@@H]1O[C@]1(CO)[C@@H](O)[C@]1(O)C(=O)C(C)=C[C@H]12,59 nM,≥ 281,≥ 16600 nM
C=C(C)[C@]12C[C@@H](C)[C@@]34OC(/C=C/C=C/CCCCCCCCCC)(O[C@@H]1[C@@H]3[C@@H]1O[C@]1(CO)[C@@H](O)[C@]1(O)C(=O)C(C)=C[C@H]14)O2,13 nM,≥ 1280,≥ 16700 nM
C=C(C)[C@]12C[C@@H](COC(=O)c3ccccc3)[C@]34OC5(CCCCCCC[C@H](C)[C@@H]6[C@@H]3[C@]3(O[C@]6(C)OC3=O)[C@H](O)[C@@]3(CO)O[C@H]3[C@H]4[C@H]1O5)O2,330 nM,≥ 41,≥ 13800 nM
C=C(C)[C@]12C[C@@H](COC(=O)c3ccccc3)[C@]34OC5(CCCCCCC[C@H](C)[C@@H]6[C@@H]3[C@]3(O[C@]6(C)OC3=O)[C@H](O)[C@@]3(COC(=O)CCCCCCCCCCCCCCC)O[C@H]3[C@H]4[C@H]1O5)O2,590 nM,≥ 18,≥ 11100 nM
C=C(C)[C@@]12OC3(/C=C/C=C/CCCCCCCCCC)O[C@@H]1[C@@H]1[C@@H]4O[C@]4(CO)[C@@H](O)[C@]4(O)C(=O)C(C)=C[C@H]4[C@@]1(O3)[C@H](C)[C@H]2OC(C)=O,39 nM,≥ 392,≥ 15300 nM
C=C(C)[C@]12C[C@@H](COC(=O)c3ccccc3)[C@@]34OC5(O[C@@H]1[C@@H]3[C@@H]1O[C@]1(COC(=O)c1ccccc1)[C@@H](O)[C@@]1(O)[C@H]4[C@H]([C@H](C)[C@@H]1O)[C@H](C)CCCCCC[C@H]5O)O2,0.98 nM,≥ 13200,≥ 12900 nM
C=C(C)[C@]12C[C@@H](C)[C@@]34O[C@](/C=C/C=C/CCCCCCCCC)(O[C@@H]1[C@@H]3[C@@H]1O[C@]1(CO)[C@@H](O)[C@]1(O)C(=O)C(C)=C[C@H]14)O2,2.6 nM,≥ 5380,≥ 14000 nM
C=C(C)[C@]12C[C@@H](COC(C)=O)[C@@]34OC5(O[C@@H]1[C@@H]3[C@@H]1O[C@]1(CO)[C@@H](O)[C@@]1(O)[C@H]4[C@H]([C@H](C)[C@@H]1OC(=O)c1ccccc1)[C@H](C)C[C@@H](OC(=O)c1ccccc1)CCCC[C@H]5O)O2,0.93 nM,≥ 12900,≥ 12000 nM
C=C(C)[C@]1(O)C[C@@H](C)[C@@]2(O)[C@H]([C@H]1OC(=O)/C=C/C=C/CCCCCCCCC)[C@H](O)[C@@](O)(CO)[C@@H](O)[C@]1(O)C(=O)C(C)=C[C@H]12,44 nM,≥ 100,≥ 4400 nM
C=C(C)[C@]12C[C@@H](COC(=O)c3ccccc3)[C@@]34OC5(O[C@@H]1[C@@H]3[C@@H]1O[C@]1(CO)[C@@H](O)[C@@]1(O)[C@H]4[C@H]([C@H](C)[C@@H]1OC(=O)c1ccccc1)[C@H](C)CCCCCC[C@H]5O)O2,0.06 nM,≥ 21500,≥ 1290 nM
C=C(C)[C@]12C[C@@H](C)[C@@]34OC5(CCCCCCC[C@@H](C)[C@H]6[C@H](C)[C@H](OC(=O)c7ccccc7)[C@@](O)([C@H](O)[C@@]7(CO)O[C@H]7[C@H]3[C@H]1O5)[C@@H]64)O2,1.1 nM,≥ 14300,≥ 15700 nM
C=C(C)[C@]12C[C@@H](C)[C@]34O[C@]5(CCCCCCC[C@H](C)[C@@H]6[C@@H]3[C@]3(O[C@]6(C)OC3=O)[C@H](O)[C@@]3(CO)O[C@H]3[C@H]4[C@H]1O5)O2,1120 nM,≥ 16,≥ 18300 nM
C=C(C)[C@@]1(O)[C@H](OC(=O)/C=C/C=C/CCCCCCCCC)[C@@H]2[C@@H]3O[C@]3(CO)[C@@H](O)[C@]3(O)C(=O)C(C)=C[C@H]3[C@@]2(O)[C@H](C)[C@H]1OC(C)=O,44 nM,≥ 345,≥ 15200 nM
C=C(C)[C@]12C[C@@H](COC(=O)c3ccccc3)[C@@]34OC5(CCCCCCC[C@@H](C)[C@H]6[C@H](C)C(=O)[C@@](O)([C@H](O)[C@@]7(CO)O[C@H]7[C@H]3[C@H]1O5)[C@@H]64)O2,48 nM,≥ 318,≥ 15300 nM
C=C(C)[C@@]12OC3(/C=C/C=C/CCCCCCCCCC)O[C@@H]1[C@@H]1[C@@H]4O[C@]4(CO)[C@@H](O)[C@]4(O)C(=O)C(C)=C[C@H]4[C@@]1(O3)[C@H](C)[C@H]2O,120 nM,≥ 135,≥ 16300 nM
C=C(C)[C@]12C[C@@H](C)[C@@]34O[C@](CCCCCCCCC)(O[C@@H]1[C@@H]3[C@@H]1O[C@]1(CO)[C@@H](O)[C@]1(O)C(=O)C(C)=C[C@H]14)O2 [SIMPLEXIN],47 nM,≥ 400,≥ 18800 nM
Cc1cn([C@H]2C[C@H](N=[N+]=[N-])[C@@H](CO)O2)c(=O)[nH]c1=O [ZIDOVUDINE],,,≥ 3740 nM
